Reference: ChEMBL document CHEMBL1287758, “Synthesis of D- and L-tyrosine-chlorambucil analogs active against breast cancer cell lines” (Bioorg Med Chem Lett, 2010)

Experiments:
Assay type in all cases: functional, cell-based; call rule not given here
MCF7 = experiment: Cytotoxicity against estrogen receptor-positive human MCF7 cells by MTT assay
How it was run: (§1)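 MTT read-out after 72 h continuous exposure of human breast cancer cells to compound. Each assay run in duplicate; IC50 taken from three independent experiments and reported as mean SEM. Chlorambucil served as positive control.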

MDA-MB-231 = experiment: Cytotoxicity against estrogen receptor-negative human MDA-MB-231 cells by MTT assay; how it was run: as §1
[1] = Cytotoxicity against estrogen receptor-negative human MDA-MB-436 cells by MTT assay; how it was run: as §1
MDA-MB-468 = experiment: Cytotoxicity against estrogen receptor-negative human MDA-MB-468 cells by MTT assay; how it was run: as §1
[2] = Homo sapiens, MCF7, read-out: IC50
[3] = Homo sapiens, MDA-MB-231, read-out: IC50
[4] = Homo sapiens, MDA-MB-436, read-out: IC50
[5] = Homo sapiens, MDA-MB-468, read-out: IC50

Row | Structure (SMILES) | IC50 (MCF7; [2]) [µM] | IC50 (MDA-MB-231; [3]) [µM] | IC50 [1, 4] [µM] | IC50 (MDA-MB-468; [5]) [µM] | IC50 (MDA-MB-231; mda-mb-231) | IC50 ([1]; mda-mb-436) | IC50 (MDA-MB-468; mda-mb-468) | IC50 (MCF7; mcf7)
1 | O=C(CCCc1ccc(N(CCCl)CCCl)cc1)NCCCCCC(=O)N[C@H](CO)Cc1ccc(O)cc1 | 62.2 | 55.1 | 28.9 | 77.3 | – | – | – | –
2 | O=C(CCCc1ccc(N(CCCl)CCCl)cc1)NCCCCCCCCCCC(=O)N[C@H](CO)Cc1ccc(O)cc1 | 19.4 | – | – | – | Not Active | Not Active | Not Active | –
3 | O=C(O)CCCc1ccc(N(CCCl)CCCl)cc1 [CHLORAMBUCIL] | 130 | 137 | 132 | 147 | – | – | – | –
4 | O=C(CCCc1ccc(N(CCCl)CCCl)cc1)NCCCCCCCCCCC(=O)N[C@@H](CO)Cc1ccc(O)cc1 | 16.3 | – | – | – | Not Active | – | – | –
5 | COC(=O)[C@@H](Cc1ccc(O)cc1)NC(=O)CCCCCNC(=O)CCCc1ccc(N(CCCl)CCCl)cc1 | 152 | – | – | – | – | – | – | –
6 | O=C(CCCc1ccc(N(CCCl)CCCl)cc1)NCCCCCC(=O)N[C@@H](CO)Cc1ccc(O)cc1 | 67 | – | – | – | – | – | – | –
7 | COC(=O)[C@@H](Cc1ccc(O)cc1)NC(=O)CCCc1ccc(N(CCCl)CCCl)cc1 | 50 | 47.2 | – | – | – | – | – | –
8 | O=C(CCCc1ccc(N(CCCl)CCCl)cc1)N[C@H](CO)Cc1ccc(O)cc1 | 34.1 | 39.6 | 24.4 | 55.1 | – | – | – | –
9 | COC(=O)[C@@H](Cc1ccc(O)cc1)NC(=O)CCCCCCCCCCNC(=O)CCCc1ccc(N(CCCl)CCCl)cc1 | – | – | – | – | Not Active | – | – | Not Active
10 | COC(=O)[C@H](Cc1ccc(O)cc1)NC(=O)CCCCCNC(=O)CCCc1ccc(N(CCCl)CCCl)cc1 | 25.4 | 36.8 | 15 | 59 | – | – | – | –
11 | COC(=O)[C@H](Cc1ccc(O)cc1)NC(=O)CCCCCCCCCCNC(=O)CCCc1ccc(N(CCCl)CCCl)cc1 | 67.9 | – | – | – | Not Active | Not Active | Not Active | –
12 | O=C(CCCc1ccc(N(CCCl)CCCl)cc1)N[C@@H](CO)Cc1ccc(O)cc1 | 31.4 | 29.8 | – | – | – | – | – | –
13 | COC(=O)[C@H](Cc1ccc(O)cc1)NC(=O)CCCc1ccc(N(CCCl)CCCl)cc1 | 31.9 | 37.8 | 15.4 | 62.5 | – | – | – | –
